Measured values from ChEMBL document CHEMBL1221355, “Substituted biaryl pyrazoles as sodium channel blockers” (Bioorg Med Chem Lett, 2010).

Tested on: Rattus norvegicus
Assay: Antiallodynic activity in rat spinal nerve ligation model of neuropathic pain assessed as reversal of allodynia at 10 mg/kg, po after 2 hrs
Type: functional
How it was run: (§1)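 Rat spinal nerve ligation (Chung) neuropathic pain model; compound given orally as a single dose (10 or 30 mg/kg). Allodynia reversal read at 2 h and 4 h after dosing, expressed as percent reversal.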
In the case of `Cc1cc(C(N)=O)nn1-c1cccc(-c2ccccc2OC(F)(F)F)c1`, the Activity is reported as 33%. For `Cc1cc(C(N)=O)nn1-c1cccc(-c2cc(C(F)(F)F)ccc2C(F)(F)F)c1`, the Activity was 39%. In the case of `Cc1cc(C(N)=O)nn1-c1cc(-c2ccccc2OC(F)(F)F)ccc1F`, the Activity is reported as 17%. `Cc1cc(C(N)=O)nn1-c1cccc(-c2ccccc2OCC(F)(F)F)c1` gave an Activity of 18%.

Tested on: Rattus norvegicus
Assay: Antiallodynic activity in rat spinal nerve ligation model of neuropathic pain assessed as reversal of allodynia at 10 mg/kg, po after 4 hrs
Type: functional
How it was run: as §1
With `Cc1cc(C(N)=O)nn1-c1cccc(-c2ccccc2OC(F)(F)F)c1` the Activity was 11%. Molecule `Cc1cc(C(N)=O)nn1-c1cccc(-c2cc(C(F)(F)F)ccc2C(F)(F)F)c1` has an Activity of 35%. Work on `Cc1cc(C(N)=O)nn1-c1cc(-c2ccccc2OC(F)(F)F)ccc1F` yielded an Activity of 8%. In the case of `Cc1cc(C(N)=O)nn1-c1cccc(-c2ccccc2OCC(F)(F)F)c1`, the Activity is reported as 4%.

Target: T1, Sodium channel protein type 9 subunit alpha (Homo sapiens, UniProt Q15858)
T1 sequence (Q15858 whole entry): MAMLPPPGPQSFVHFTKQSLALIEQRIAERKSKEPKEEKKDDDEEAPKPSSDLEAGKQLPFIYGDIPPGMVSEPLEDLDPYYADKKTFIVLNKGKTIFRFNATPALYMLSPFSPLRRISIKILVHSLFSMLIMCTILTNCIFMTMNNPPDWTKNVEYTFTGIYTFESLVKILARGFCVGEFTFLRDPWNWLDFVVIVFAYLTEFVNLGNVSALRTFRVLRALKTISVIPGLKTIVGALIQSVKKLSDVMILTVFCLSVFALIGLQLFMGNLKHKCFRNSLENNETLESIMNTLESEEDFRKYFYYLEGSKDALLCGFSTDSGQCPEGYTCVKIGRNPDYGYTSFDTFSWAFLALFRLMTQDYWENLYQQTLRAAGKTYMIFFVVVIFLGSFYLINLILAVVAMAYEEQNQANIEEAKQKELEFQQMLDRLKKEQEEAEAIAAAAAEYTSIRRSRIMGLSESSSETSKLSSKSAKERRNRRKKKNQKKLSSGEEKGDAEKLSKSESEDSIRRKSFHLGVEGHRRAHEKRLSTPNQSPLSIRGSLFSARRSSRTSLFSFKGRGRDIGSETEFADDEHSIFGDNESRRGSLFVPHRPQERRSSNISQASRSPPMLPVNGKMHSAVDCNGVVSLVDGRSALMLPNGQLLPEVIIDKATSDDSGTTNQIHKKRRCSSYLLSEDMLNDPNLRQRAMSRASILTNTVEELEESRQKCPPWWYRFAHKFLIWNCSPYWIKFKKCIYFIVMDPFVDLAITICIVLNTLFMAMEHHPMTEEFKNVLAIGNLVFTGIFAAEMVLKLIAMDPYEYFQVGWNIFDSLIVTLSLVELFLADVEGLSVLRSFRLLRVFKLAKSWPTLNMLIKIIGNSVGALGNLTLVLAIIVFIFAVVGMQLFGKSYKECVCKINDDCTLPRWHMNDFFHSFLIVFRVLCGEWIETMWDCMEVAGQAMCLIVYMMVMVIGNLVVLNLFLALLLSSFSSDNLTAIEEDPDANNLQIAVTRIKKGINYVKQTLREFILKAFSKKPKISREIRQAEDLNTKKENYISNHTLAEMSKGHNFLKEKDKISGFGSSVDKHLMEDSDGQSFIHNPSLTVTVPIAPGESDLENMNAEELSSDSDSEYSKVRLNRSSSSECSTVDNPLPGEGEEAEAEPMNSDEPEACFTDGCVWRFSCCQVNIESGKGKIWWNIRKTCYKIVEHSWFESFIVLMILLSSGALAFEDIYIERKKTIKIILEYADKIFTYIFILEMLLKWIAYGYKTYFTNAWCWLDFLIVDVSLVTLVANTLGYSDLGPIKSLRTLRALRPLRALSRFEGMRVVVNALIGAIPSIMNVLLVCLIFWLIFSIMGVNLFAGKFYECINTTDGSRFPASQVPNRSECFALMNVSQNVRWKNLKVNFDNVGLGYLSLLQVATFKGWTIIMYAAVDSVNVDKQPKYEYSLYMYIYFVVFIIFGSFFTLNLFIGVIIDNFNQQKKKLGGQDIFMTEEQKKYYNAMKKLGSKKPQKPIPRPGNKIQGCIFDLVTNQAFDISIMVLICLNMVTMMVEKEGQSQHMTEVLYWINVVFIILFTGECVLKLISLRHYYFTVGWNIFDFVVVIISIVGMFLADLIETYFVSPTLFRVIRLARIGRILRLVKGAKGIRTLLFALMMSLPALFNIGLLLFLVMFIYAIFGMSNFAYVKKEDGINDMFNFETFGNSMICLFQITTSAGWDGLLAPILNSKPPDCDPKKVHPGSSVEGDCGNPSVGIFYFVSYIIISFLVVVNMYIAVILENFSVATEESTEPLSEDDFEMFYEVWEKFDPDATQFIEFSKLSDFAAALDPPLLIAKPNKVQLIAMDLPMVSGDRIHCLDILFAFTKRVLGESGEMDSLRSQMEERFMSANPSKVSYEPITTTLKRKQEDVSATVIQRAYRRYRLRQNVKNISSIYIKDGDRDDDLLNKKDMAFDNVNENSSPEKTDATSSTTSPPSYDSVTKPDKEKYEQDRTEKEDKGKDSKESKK
Assay: Inhibition of human Nav 1.7 channel by electrophysiology
`NC(=O)n1ccc(-c2cccc(-c3ccccc3Cl)c2)n1` showed a Ki of 18 nM. For `NC(=O)c1nc(-c2cccc(-c3ccccc3OC(F)(F)F)c2)cs1`, the Ki was 15 nM.

Target: hERG (KCNH2) (Homo sapiens, UniProt Q12809)
Sequence (Q12809 whole entry): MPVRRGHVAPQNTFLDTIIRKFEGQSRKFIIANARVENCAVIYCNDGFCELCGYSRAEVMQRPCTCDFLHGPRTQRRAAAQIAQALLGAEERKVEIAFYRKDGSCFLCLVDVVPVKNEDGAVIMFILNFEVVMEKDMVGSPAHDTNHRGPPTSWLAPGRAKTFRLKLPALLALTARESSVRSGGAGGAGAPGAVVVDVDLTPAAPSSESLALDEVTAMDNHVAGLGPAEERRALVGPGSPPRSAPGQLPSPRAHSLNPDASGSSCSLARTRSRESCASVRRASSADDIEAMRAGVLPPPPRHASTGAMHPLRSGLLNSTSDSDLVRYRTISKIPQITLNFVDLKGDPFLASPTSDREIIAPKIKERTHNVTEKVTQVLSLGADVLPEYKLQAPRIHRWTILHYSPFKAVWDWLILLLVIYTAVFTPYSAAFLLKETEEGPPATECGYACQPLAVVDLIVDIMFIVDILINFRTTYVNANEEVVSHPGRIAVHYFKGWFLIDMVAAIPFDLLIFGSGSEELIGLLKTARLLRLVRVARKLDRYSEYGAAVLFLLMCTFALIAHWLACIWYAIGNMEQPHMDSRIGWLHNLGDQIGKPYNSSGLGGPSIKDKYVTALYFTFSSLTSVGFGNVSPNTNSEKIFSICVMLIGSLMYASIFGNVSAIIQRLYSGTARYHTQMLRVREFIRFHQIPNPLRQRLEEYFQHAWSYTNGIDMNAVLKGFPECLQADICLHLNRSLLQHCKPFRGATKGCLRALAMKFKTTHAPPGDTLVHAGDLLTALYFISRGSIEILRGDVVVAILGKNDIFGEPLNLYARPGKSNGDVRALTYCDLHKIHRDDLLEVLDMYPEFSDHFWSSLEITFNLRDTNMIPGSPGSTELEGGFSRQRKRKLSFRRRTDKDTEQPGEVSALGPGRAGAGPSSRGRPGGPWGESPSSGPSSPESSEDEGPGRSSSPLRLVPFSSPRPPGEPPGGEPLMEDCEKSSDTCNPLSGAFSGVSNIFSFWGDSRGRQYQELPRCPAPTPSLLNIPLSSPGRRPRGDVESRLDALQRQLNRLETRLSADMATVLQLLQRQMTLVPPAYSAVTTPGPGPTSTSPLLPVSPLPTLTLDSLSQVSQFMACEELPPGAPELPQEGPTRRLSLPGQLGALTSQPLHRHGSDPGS
Assay: Displacement of [35S][…] from human ERG channel at 10 uM
How it was run: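 hERG binding assay measuring displacement of 35S-labeled MK-0499, a known hERG blocker. Test compound at 10 μM; result expressed as percent inhibition of binding.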
In the case of `Cc1cc(C(N)=O)nn1-c1cccc(-c2ccccc2OC(F)(F)F)c1`, the inhibition at 10 µM is reported as 6%. `Cc1cc(C(N)=O)nn1-c1cccc(-c2cc(C(F)(F)F)ccc2C(F)(F)F)c1` showed an inhibition at 10 µM of 51%. For `Cc1cc(C(N)=O)nn1-c1cc(-c2ccccc2OC(F)(F)F)ccc1F`, the inhibition at 10 µM was 62%. For `Cc1cc(C(N)=O)nn1-c1cccc(-c2ccccc2OCC(F)(F)F)c1`, the inhibition at 10 µM was 43%.

Target: T1, Sodium channel protein type 9 subunit alpha
Assay: Inhibition of human Nav 1.7 channel by voltage-ion-probe-reader
How it was run: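 Functional membrane-potential FRET assay on voltage-gated hNav1.7, read on a voltage-ion-probe reader (VIPR). Results given as IC50 or as percent inhibition at 10 μM.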
With `Cc1cc(C(N)=O)nn1-c1cccc(-c2ccccc2OC(F)(F)F)c1` the IC50 was 224 nM. `Cc1cc(C(N)=O)nn1-c1cccc(-c2cc(C(F)(F)F)ccc2C(F)(F)F)c1` gave an IC50 of 272 nM. In the case of `Cc1cc(C(N)=O)nn1-c1cc(-c2ccccc2OC(F)(F)F)ccc1F`, the IC50 is reported as 222 nM. `Cc1cc(C(N)=O)nn1-c1cccc(-c2ccccc2OCC(F)(F)F)c1` showed an IC50 of 187 nM.

Target: Cytochrome P450 3A4 (Homo sapiens, UniProt P08684)
Sequence (P08684 whole entry): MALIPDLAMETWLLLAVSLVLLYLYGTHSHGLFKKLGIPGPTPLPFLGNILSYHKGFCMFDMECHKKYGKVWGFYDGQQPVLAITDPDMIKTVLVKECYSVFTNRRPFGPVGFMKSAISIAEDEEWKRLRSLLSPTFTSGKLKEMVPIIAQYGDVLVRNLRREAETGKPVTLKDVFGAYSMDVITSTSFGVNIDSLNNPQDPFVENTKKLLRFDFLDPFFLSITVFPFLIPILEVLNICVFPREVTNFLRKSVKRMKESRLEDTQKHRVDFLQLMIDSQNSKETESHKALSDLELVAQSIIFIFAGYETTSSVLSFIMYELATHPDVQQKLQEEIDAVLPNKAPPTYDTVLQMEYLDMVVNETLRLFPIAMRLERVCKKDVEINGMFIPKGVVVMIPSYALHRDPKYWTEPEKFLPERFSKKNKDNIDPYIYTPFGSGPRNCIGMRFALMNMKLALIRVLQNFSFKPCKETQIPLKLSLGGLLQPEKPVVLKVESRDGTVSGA
Assay: Inhibition of CYP3A4
Type: ADME
With `Cc1cc(C(N)=O)nn1-c1cccc(-c2cc(C(F)(F)F)ccc2C(F)(F)F)c1` the IC50 was 51 µM.

Target: Cytochrome P450 2D6 (Homo sapiens, UniProt P10635)
Sequence (P10635 whole entry): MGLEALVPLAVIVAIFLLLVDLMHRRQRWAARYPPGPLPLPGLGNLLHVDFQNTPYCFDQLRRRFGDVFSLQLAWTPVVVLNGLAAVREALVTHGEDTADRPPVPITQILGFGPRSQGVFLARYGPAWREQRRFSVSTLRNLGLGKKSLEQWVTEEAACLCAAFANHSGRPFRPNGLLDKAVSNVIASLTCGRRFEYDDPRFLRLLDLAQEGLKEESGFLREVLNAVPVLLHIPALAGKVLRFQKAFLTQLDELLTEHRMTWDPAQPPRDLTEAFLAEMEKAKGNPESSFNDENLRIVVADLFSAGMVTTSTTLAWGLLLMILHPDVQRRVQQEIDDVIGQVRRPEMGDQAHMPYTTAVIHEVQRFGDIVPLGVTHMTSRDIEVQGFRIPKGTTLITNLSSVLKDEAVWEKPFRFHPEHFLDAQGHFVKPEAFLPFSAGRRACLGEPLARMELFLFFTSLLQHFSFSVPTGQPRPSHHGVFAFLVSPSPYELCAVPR
Assay: Inhibition of CYP2D6
Type: ADME
For `Cc1cc(C(N)=O)nn1-c1cccc(-c2cc(C(F)(F)F)ccc2C(F)(F)F)c1`, the IC50 was 33 µM.

Target: Cytochrome P450 2C9 (Homo sapiens, UniProt P11712)
Sequence (P11712 whole entry): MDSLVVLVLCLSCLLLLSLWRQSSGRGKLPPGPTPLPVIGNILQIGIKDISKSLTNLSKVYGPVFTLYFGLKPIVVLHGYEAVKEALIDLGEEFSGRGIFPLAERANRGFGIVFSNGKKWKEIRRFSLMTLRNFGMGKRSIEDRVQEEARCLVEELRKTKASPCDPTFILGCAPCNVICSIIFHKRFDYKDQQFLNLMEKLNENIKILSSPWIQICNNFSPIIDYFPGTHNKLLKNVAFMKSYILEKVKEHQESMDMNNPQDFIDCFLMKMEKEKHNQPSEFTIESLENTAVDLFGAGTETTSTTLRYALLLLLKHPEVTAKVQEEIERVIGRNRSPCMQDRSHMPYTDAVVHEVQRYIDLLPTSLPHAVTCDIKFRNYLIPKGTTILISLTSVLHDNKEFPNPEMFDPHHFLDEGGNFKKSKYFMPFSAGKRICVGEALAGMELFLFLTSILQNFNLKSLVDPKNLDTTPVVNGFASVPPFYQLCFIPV
Assay: Inhibition of CYP2C9
Type: ADME
Work on `Cc1cc(C(N)=O)nn1-c1cccc(-c2cc(C(F)(F)F)ccc2C(F)(F)F)c1` yielded an IC50 of 2600 nM.

Tested on: not listed separately
Assay: Clearance in rat plasma at 1 mg/kg, ip
Type: ADME, organism-based
Set-up: dose 1 mg/kg, route intraperitoneal
For `NC(=O)n1ccc(-c2cccc(-c3ccccc3Cl)c2)n1`, the CL/F was 123 mL/min/kg.
